The text below walks through data of ChEMBL document CHEMBL1129042, “Discovery of novel retinoic acid receptor agonists having potent antiproliferative activity in cervical cancer cells” (J Med Chem, 1996).

SMILES strings stand for the structures.

For assay [1], the target named is T1, Retinoic acid receptor RXR-beta (Homo sapiens) (UniProt P28702).
T1 sequence (whole entry): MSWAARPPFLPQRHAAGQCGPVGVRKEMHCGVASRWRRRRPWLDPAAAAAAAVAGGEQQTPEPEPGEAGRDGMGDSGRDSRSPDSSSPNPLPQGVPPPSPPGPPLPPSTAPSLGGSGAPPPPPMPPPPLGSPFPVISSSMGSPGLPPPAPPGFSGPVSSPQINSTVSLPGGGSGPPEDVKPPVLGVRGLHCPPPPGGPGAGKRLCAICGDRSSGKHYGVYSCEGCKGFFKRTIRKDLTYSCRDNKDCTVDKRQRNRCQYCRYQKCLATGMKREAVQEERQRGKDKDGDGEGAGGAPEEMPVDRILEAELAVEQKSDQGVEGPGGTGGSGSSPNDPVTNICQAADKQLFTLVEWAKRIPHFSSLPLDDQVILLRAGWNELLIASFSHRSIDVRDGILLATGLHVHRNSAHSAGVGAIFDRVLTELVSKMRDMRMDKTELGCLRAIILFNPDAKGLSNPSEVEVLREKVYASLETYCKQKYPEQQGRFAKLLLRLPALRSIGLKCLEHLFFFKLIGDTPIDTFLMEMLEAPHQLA
The assay can be described thus: Percent transcriptional activation relative to ATRA in CV-1 cells expressing Retinoid X receptor RXR beta. The assay is classed as functional, cell-based. The method, boiled down:
(§1)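 Cotransfection transactivation assay in CV-1 cells. Full dose-response curves ran from 10^-12 to 10^-5 M. Efficacy is expressed as percent of the ATRA response, with ATRA set at 100%. Values are mean ± SEM of at least three separate experiments, each with triplicate determinations.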

Assay [2] has as its target T2, Retinoic acid receptor gamma (Homo sapiens) (UniProt P13631).
T2 sequence (whole entry): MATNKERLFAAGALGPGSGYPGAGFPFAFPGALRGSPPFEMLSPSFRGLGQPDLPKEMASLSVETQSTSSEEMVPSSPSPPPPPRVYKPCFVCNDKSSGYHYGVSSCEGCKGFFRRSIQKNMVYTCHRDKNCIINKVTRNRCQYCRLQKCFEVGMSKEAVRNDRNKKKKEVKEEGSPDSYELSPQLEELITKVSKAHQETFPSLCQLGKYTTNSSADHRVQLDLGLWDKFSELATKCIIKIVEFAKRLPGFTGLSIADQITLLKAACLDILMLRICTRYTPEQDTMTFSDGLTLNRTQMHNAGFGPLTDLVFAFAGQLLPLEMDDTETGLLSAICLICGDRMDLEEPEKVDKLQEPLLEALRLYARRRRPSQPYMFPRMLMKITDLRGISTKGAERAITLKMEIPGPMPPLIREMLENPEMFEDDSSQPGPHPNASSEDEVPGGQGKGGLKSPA
Description: Percent transcriptional activation relative to ATRA in CV-1 cells expressing Retinoic acid receptor RAR gamma. The format is functional, cell-based. An outline of the steps:
as §1

In assay [3] the target is T3, Retinoic acid receptor alpha (Homo sapiens) (UniProt P10276).
T3 sequence (whole entry): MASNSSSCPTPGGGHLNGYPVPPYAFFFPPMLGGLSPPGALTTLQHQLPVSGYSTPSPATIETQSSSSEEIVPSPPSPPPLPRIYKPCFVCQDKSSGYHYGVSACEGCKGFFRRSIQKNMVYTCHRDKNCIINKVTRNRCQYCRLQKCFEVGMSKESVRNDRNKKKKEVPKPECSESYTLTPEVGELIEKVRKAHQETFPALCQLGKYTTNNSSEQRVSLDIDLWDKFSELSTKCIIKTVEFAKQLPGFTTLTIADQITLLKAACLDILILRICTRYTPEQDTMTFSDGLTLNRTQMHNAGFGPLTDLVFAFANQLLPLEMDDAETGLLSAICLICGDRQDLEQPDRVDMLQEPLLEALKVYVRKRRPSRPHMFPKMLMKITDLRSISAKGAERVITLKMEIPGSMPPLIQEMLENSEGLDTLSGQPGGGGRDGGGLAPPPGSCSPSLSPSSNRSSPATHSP
Description: Percent transcriptional activation relative to ATRA in CV-1 cells expressing Retinoic acid receptor RAR alpha. The format is functional, cell-based. An outline of the steps: as §1

For assay [4], the target named is T4, Retinoic acid receptor RXR-alpha (Homo sapiens, UniProt P19793).
T4 sequence (P19793 whole entry): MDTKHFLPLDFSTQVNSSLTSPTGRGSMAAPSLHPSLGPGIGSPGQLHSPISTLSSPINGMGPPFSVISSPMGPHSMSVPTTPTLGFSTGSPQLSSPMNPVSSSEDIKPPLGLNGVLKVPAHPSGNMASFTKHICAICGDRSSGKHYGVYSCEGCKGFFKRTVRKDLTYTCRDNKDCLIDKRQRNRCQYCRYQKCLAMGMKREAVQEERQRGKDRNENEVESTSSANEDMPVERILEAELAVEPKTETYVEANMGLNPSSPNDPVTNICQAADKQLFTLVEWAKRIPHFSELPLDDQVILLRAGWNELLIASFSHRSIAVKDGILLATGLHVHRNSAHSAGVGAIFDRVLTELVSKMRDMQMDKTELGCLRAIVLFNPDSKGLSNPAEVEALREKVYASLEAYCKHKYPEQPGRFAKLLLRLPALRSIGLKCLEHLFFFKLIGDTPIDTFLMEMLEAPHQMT
Description: Transcriptional activation in CV-1 cells expressing Retinoid X receptor RXR alpha. The assay is classed as functional, cell-based.

Assay [5] has as its target T4, Retinoic acid receptor RXR-alpha. The assay can be described thus: Inhibition of [3H]9-cis-RA binding to Retinoid X receptor RXR alpha.
In assay [6] the target is T5, Retinoic acid receptor alpha (Homo sapiens, UniProt P10276).
T5 sequence (P10276 whole entry): T3 sequence (whole entry)
The assay can be described thus: Transcriptional activation in CV-1 cells expressing Retinoic acid receptor RAR alpha. The format is functional, cell-based.

Assay [7] addresses T6, Retinoic acid receptor beta (Homo sapiens, UniProt P10826).
T6 sequence (P10826 whole entry): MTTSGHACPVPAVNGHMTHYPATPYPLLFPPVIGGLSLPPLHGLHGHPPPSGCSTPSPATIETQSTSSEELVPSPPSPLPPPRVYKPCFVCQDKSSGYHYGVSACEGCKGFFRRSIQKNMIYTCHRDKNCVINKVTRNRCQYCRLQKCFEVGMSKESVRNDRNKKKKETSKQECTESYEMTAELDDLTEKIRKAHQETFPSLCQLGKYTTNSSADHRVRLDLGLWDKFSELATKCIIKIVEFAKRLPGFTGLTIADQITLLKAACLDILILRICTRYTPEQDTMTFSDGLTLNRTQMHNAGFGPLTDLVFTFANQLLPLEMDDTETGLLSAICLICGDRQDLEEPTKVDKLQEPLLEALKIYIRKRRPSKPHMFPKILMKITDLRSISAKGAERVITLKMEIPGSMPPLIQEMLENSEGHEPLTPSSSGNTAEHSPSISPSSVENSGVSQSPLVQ
Description: Transcriptional activation in CV-1 cells expressing Retinoic acid receptor RAR beta. The assay is classed as functional, cell-based.

Assay [8] addresses T6, Retinoic acid receptor beta. The assay can be described thus: Inhibition of [3H]ATRA binding to Retinoic acid receptor RAR beta.
Assay [9] concerns the target T7, Retinoic acid receptor RXR-beta (Homo sapiens, UniProt P28702).
T7 sequence (P28702 whole entry): T1 sequence (whole entry)
Description: Inhibition of [3H]9-cis-RA binding to Retinoid X receptor RXR beta.

For assay [10], the target named is T8, Retinoic acid receptor RXR-gamma (Homo sapiens, UniProt P48443).
T8 sequence (P48443 whole entry): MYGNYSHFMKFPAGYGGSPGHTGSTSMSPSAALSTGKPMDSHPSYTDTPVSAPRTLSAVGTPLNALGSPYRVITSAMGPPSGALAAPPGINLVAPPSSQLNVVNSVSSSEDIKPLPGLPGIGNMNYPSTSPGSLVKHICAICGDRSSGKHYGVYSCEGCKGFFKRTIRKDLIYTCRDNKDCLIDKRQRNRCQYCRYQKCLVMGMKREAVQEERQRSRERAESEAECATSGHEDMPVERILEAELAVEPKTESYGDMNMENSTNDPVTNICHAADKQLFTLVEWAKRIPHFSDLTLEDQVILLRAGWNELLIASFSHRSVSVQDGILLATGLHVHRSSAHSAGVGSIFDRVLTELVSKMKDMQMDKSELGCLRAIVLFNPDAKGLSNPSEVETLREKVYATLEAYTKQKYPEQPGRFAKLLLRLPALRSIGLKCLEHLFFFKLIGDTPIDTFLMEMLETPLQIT
The assay can be described thus: Inhibition of [3H]9-cis-RA binding to Retinoid X receptor RXR gamma.

Assay [11] deals with T8, Retinoic acid receptor RXR-gamma. Description: Transcriptional activation in CV-1 cells expressing Retinoid X receptor RXR gamma. The assay is classed as functional, cell-based.
The target of assay [12] is T7, Retinoic acid receptor RXR-beta. Description: Transcriptional activation in CV-1 cells expressing Retinoid X receptor RXR beta. The assay is classed as functional, cell-based.
Assay [13] addresses T5, Retinoic acid receptor alpha. The assay can be described thus: Inhibition of [3H]ATRA binding to Retinoic acid receptor RAR alpha.
In assay [14] the target is T8, Retinoic acid receptor RXR-gamma. Description: Transcriptional activation in CV-1 cells expressing Retinoid X receptor RXR gamma; Not active. The format is functional, cell-based.
For assay [15], the target named is T4, Retinoic acid receptor RXR-alpha. The assay can be described thus: Transcriptional activation in CV-1 cells expressing Retinoid X receptor RXR alpha; Not active. The assay is classed as functional, cell-based.

With `CC1=C(/C=C/C(C)=C/C=C/C(C)=C/C(=O)O)C(C)(C)CCC1`, the Efficacy in [1], in assay [2] and in [3] was 100% each time.

Consider `CC1=C(/C=C/C(C)=C\C=C\C(C)=C\C(=O)O)C(C)(C)CCC1`, for which the Efficacy was 128% in assay [1], 93% in assay [2] and 81% in assay [3].

By EC50 is commonly meant the concentration giving half of the maximal effect. A low value points to higher potency in that assay. Broadly, the Ki is the dissociation constant of the complex between target and ligand, obtained from inhibition or displacement. A lower Ki goes with higher affinity. On to `CC(/C=C/C=C(\C)c1cc(C(C)(C)C)cc(C(C)(C)C)c1)=C\C(=O)O` (stereo in doubt; form 1) [listing 1 of 2 here], for which the EC50 is 0.134 µM in assay [4]; 0.065 µM in assay [6]; 0.024 µM in assay [7]; 0.077 µM in [11]; 0.087 µM in assay [12]. For the same compound, the Ki came to 0.0046 µM in assay [5]; 0.09 µM in assay [8]; 0.0102 µM in assay [9]; 0.0093 µM in assay [10]; 0.0635 µM in [13].

As to `CC(/C=C/C=C(\C)c1cc(C(C)(C)C)cc(C(C)(C)C)c1)=C\C(=O)O` (stereo in doubt; form 1) [listing 2 of 2 here], the Efficacy in [1] is 27%; in assay [2] it was 58%; in assay [3], 39%.

For the compound `CC(/C=C/C=C(\C)c1cc(C(C)(C)C)cc(C(C)(C)C)c1)=C\C(=O)O` (stereo in doubt; form 2) [listing 1 of 2 here], the Ki is 0.223 µM in [5]; 0.0007 µM in assay [8]; 0.56 µM in [9]; 0.32 µM in [10]; 0.0011 µM in assay [13]. The EC50 in assay [7] was 0.0022 µM; in assay [14], “Not Active”; in [15], “Not Active”; in [12] it was “Not Active”.

For the compound `CC(/C=C/C=C(\C)c1cc(C(C)(C)C)cc(C(C)(C)C)c1)=C\C(=O)O` (stereo in doubt; form 2) [listing 2 of 2 here], the Efficacy in assay [2] is 48%; in [3], 31%.
